Source: ChEMBL document CHEMBL4033657, “N-Aryl-N'-ethyleneaminothioureas effectively inhibit acetylcholinesterase 1 from disease-transmitting mosquitoes” (Eur J Med Chem, 2017)
The source made the active and inactive calls. The calls are words filed in the database; no cut-off is given here.

Legend:
Acetylcholinesterase [1] = target: Acetylcholinesterase (Anopheles gambiae, UniProt Q869C3); assay: (§1) Inhibition of recombinant full length Anopheles gambiae AChE1 expressed in baculovirus-infected Sf9 insect cells using acetylthiocholine iodide as substrate measured over 60 secs by Ellman's method
Acetylcholinesterase [2] = target: Acetylcholinesterase (Homo sapiens, UniProt P22303); assay: Inhibition of recombinant human AChE expressed in HEK293F cells using acetylthiocholine iodide as substrate measured over 60 secs by Ellman's method; set-up: species or system HEK293
[3] = (§2) Inhibition of recombinant full length Aedes aegypti AChE1 expressed in baculovirus-infected Sf9 insect cells using acetylthiocholine iodide as substrate measured over 60 secs by Ellman's method
In short: (§3)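 Secreted, non-purified recombinant enzyme in growth medium, tested as enzyme source. Ellman assay at 30 °C in 0.1 M phosphate buffer pH 7.4 with 0.2 mM DTNB and 1 mM acetylthiocholine iodide; A412 followed over 60 s. Compound (100 mM DMSO stock) tested at eight concentrations, maximum 1 mM. Activity set relative to eight uninhibited controls per plate; IC50 from three-parameter variable-slope fit; 2-3 independent replicates.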

[4] = tested on: Acetylcholinesterase (Anopheles gambiae), Q869C3 [G122S]; assay: Inhibition of recombinant full length Anopheles gambiae AChE1 G122S mutant expressed in baculovirus-infected Sf9 insect cells up to 1 mM using acetylthiocholine iodide as substrate measured over 60 secs by Ellman's method; in short: as §3
Acetylcholinesterase [5] = target: Acetylcholinesterase (Anopheles gambiae, UniProt Q869C3, G122S); assay: Inhibition of recombinant full length Anopheles gambiae AChE1 G122S mutant expressed in baculovirus-infected Sf9 insect cells using acetylthiocholine iodide as substrate measured over 60 secs by Ellman's method
[6] = Selectivity ratio of IC50 for recombinant human AChE expressed in HEK293F cells to IC50 for recombinant full length Anopheles gambiae AChE1 expressed in baculovirus-infected Sf9 insect cells
In short: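 Ratio of the hAChE IC50 divided by the higher of the AgAChE1 or AaAChE1 IC50. Each IC50 came from an Ellman assay (1 mM acetylthiocholine, 0.2 mM DTNB, pH 7.4, 30 °C) with eight concentrations up to 1 mM, using 2-3 replicates.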

Anopheles gambiae [7] = assay: Insecticidal activity against 3rd instar larvae of Anopheles gambiae Kisumu assessed as mortality at 500 uM administered via de-chlorinated tap water after 24 hrs; format: functional
In short: (§4)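 Kenyan strains were reared at 27-28 °C, about 80% humidity, 12/12 h light. Per compound and concentration, 25 third-instar larvae were placed in 100 ml de-chlorinated water containing the compound and kept under insectary conditions. The negative control was plain water; the positive control was propoxur at 25 µM. Mortality was scored at 24 h; 75 treated and 50 control larvae in total.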

Aedes aegypti [8] = assay: Insecticidal activity against five days old adult Aedes aegypti Mombasa assessed as mortality at 2 mM applied topically on upper part of pronotum after 24 hrs (reference value: 2 to 10%); format: functional; settings: topical
Aedes aegypti [9] = assay: Insecticidal activity against five days old adult Aedes aegypti Mombasa assessed as mortality at 1 nmol applied topically on upper part of pronotum after 24 hrs; format: functional
Anopheles gambiae [10] = assay: Insecticidal activity against five days old adult Anopheles gambiae Kisumu assessed as mortality at 10 nmol applied topically on upper part of pronotum after 24 hrs; format: functional
Anopheles gambiae [11] = assay: Insecticidal activity against 3rd instar larvae of Anopheles gambiae Kisumu assessed as mortality at 50 uM administered via de-chlorinated tap water after 48 hrs; format: functional
Aedes aegypti [12] = assay: Insecticidal activity against five days old adult Aedes aegypti Mombasa assessed as mortality at 10 mM applied topically on upper part of pronotum after 24 hrs (reference value: 3 to 15%); format: functional; settings: topical
Anopheles gambiae [13] = assay: Insecticidal activity against 3rd instar larvae of Anopheles gambiae Kisumu assessed as mortality at 50 uM administered via de-chlorinated tap water after 24 hrs; format: functional; in short: as §4
Anopheles gambiae [14] = assay: Insecticidal activity against five days old adult Anopheles gambiae Kisumu assessed as mortality at 0.2 nmol applied topically on upper part of pronotum after 24 hrs; format: functional
Aedes aegypti [15] = assay: Insecticidal activity against five days old adult Aedes aegypti Mombasa assessed as mortality at 10 mM applied topically on upper part of pronotum after 48 hrs (reference value: 3 to 15%); format: functional; settings: topical
Aedes aegypti [16] = assay: Insecticidal activity against five days old adult Aedes aegypti Mombasa assessed as mortality at 100 mM applied topically on upper part of pronotum after 24 hrs (reference value: 3%); format: functional; settings: topical
Aedes aegypti [17] = assay: Insecticidal activity against 3rd instar larvae of Aedes aegypti Mombasa assessed as mortality at 500 uM administered via de-chlorinated tap water after 48 hrs (reference value: 0 to 2%); format: functional
Aedes aegypti [18] = assay: Insecticidal activity against 3rd instar larvae of Aedes aegypti Mombasa assessed as mortality at 50 uM administered via de-chlorinated tap water after 24 hrs; format: functional; in short: as §4
Anopheles gambiae [19] = assay: Insecticidal activity against five days old adult Anopheles gambiae Kisumu assessed as mortality at 100 mM applied topically on upper part of pronotum after 24 hrs (reference value: 9 to 10%); format: functional; settings: topical
Anopheles gambiae [20] = assay: Insecticidal activity against five days old adult Anopheles gambiae Kisumu assessed as mortality at 10 mM applied topically on upper part of pronotum after 24 hrs (reference value: 8 to 16%); format: functional; settings: topical
Aedes aegypti [21] = assay: Insecticidal activity against 3rd instar larvae of Aedes aegypti Mombasa assessed as mortality at 500 uM administered via de-chlorinated tap water after 24 hrs; format: functional; in short: as §4
Aedes aegypti [22] = assay: Insecticidal activity against 3rd instar larvae of Aedes aegypti Mombasa assessed as mortality at 50 uM administered via de-chlorinated tap water after 48 hrs (reference value: 0 to 4%); format: functional
Aedes aegypti [23] = assay: Insecticidal activity against five days old adult Aedes aegypti Mombasa assessed as mortality at 2 mM applied topically on upper part of pronotum after 48 hrs (reference value: 3 to 12%); format: functional; settings: topical
Anopheles gambiae [24] = assay: Insecticidal activity against five days old adult Anopheles gambiae Kisumu assessed as mortality at 1 nmol applied topically on upper part of pronotum after 24 hrs; format: functional
Aedes aegypti [25] = assay: Insecticidal activity against five days old adult Aedes aegypti Mombasa assessed as mortality at 100 mM applied topically on upper part of pronotum after 48 hrs (reference value: 7 to 8%); format: functional; settings: topical
Anopheles gambiae [26] = assay: Insecticidal activity against five days old adult Anopheles gambiae Kisumu assessed as mortality at 2 mM applied topically on upper part of pronotum after 48 hrs (reference value: 13 to 38%); format: functional; settings: topical
Anopheles gambiae [27] = assay: Insecticidal activity against five days old adult Anopheles gambiae Kisumu assessed as mortality at 10 mM applied topically on upper part of pronotum after 48 hrs (reference value: 14 to 22%); format: functional; settings: topical
Aedes aegypti [28] = assay: Insecticidal activity against five days old adult Aedes aegypti Mombasa assessed as mortality at 0.2 nmol applied topically on upper part of pronotum after 24 hrs; format: functional
Aedes aegypti [29] = assay: Insecticidal activity against five days old adult Aedes aegypti Mombasa assessed as mortality at 10 nmol applied topically on upper part of pronotum after 24 hrs; format: functional
Anopheles gambiae [30] = assay: Insecticidal activity against five days old adult Anopheles gambiae Kisumu assessed as mortality at 2 mM applied topically on upper part of pronotum after 24 hrs (reference value: 3 to 17%); format: functional; settings: topical
Anopheles gambiae [31] = assay: Insecticidal activity against five days old adult Anopheles gambiae Kisumu assessed as mortality at 100 mM applied topically on upper part of pronotum after 48 hrs (reference value: 15 to 24%); format: functional; settings: topical
Anopheles gambiae [32] = assay: Insecticidal activity against 3rd instar larvae of Anopheles gambiae Kisumu assessed as mortality at 500 uM administered via de-chlorinated tap water after 48 hrs; format: functional
Aedes aegypti [33] = assay: Inhibition of recombinant full length Aedes aegypti AChE1 expressed in baculovirus-infected Sf9 insect cells at 1 mM using acetylthiocholine iodide as substrate measured over 60 secs by Ellman's method; in short: as §3
[34] = target: Acetylcholinesterase (Anopheles gambiae) (UniProt Q869C3); assay: as §1
Aedes aegypti [35] = assay: as §2; in short: as §3
[36] = target: Acetylcholinesterase (Anopheles gambiae) (UniProt Q869C3); assay: Inhibition of recombinant full length Anopheles gambiae AChE1 expressed in baculovirus-infected Sf9 insect cells at 1 mM using acetylthiocholine iodide as substrate measured over 60 secs by Ellman's method; in short: as §3

NS(=O)(=O)c1ccc(NC(=S)NCCN2CCOCC2)cc1
IC50 (Acetylcholinesterase [1]): > 200 µM
IC50 (Acetylcholinesterase [2]): > 200 µM
IC50 [3]: > 200 µM
inhibition [4]: inactive

COc1cc(NC(=S)NCCN2CCOCC2)ccc1Cl
IC50 (Acetylcholinesterase [1]): > 200 µM
IC50 (Acetylcholinesterase [2]): > 200 µM
IC50 [3]: > 200 µM
IC50 (Acetylcholinesterase [5]): > 200 µM

CN(C)CC/N=C(/S)Nc1ccc(S(N)(=O)=O)cc1
IC50 (Acetylcholinesterase [1]): 74 µM
IC50 (Acetylcholinesterase [2]): > 200 µM
Ratio IC50 [6]: > 2.7
IC50 [3]: 56 µM
inhibition [4]: inactive

CN(C)CCN=C(S)Nc1ccccc1Cl
Ratio IC50 [6]: > 12

COc1ccc(NC(=S)NCCN2CCCCC2)cc1
IC50 (Acetylcholinesterase [1]): 29 µM
IC50 (Acetylcholinesterase [2]): 120 µM
Ratio IC50 [6]: 4
IC50 [3]: 28 µM
IC50 (Acetylcholinesterase [5]): 94 µM

COc1ccc(NC(S)=NCCN2CCC(C)CC2)cc1
IC50 (Acetylcholinesterase [1]): > 200 µM
IC50 (Acetylcholinesterase [2]): > 200 µM
IC50 [3]: > 200 µM
IC50 (Acetylcholinesterase [5]): > 200 µM

CN(C)CCNC(=S)Nc1ccccc1Cl
IC50 (Acetylcholinesterase [1]): 17 µM
IC50 (Acetylcholinesterase [2]): > 200 µM
IC50 [3]: 14 µM
IC50 (Acetylcholinesterase [5]): > 200 µM

COc1ccc(NC(=S)NCCN(C)C)cc1
mortality at 500 µM (Anopheles gambiae [7]): 3%
IC50 (Acetylcholinesterase [1]): > 200 µM
mortality at 2000 µM (Aedes aegypti [8]): 11%
mortality (Aedes aegypti [9]): 0%
mortality (Anopheles gambiae [10]): 55%
IC50 (Acetylcholinesterase [2]): > 200 µM
mortality at 50 µM (Anopheles gambiae [11]): 5%
mortality at 10000 µM (Aedes aegypti [12]): 12%
mortality at 50 µM (Anopheles gambiae [13]): 4%
IC50 [3]: > 200 µM
mortality (Anopheles gambiae [14]): 0%
mortality at 10000 µM (Aedes aegypti [15]): 21%
mortality at 100000 µM (Aedes aegypti [16]): 12%
mortality at 500 µM (Aedes aegypti [17]): 3%
mortality at 50 µM (Aedes aegypti [18]): 4%
mortality at 100000 µM (Anopheles gambiae [19]): 59%
IC50 (Acetylcholinesterase [5]): > 200 µM
mortality at 10000 µM (Anopheles gambiae [20]): 43%
mortality at 500 µM (Aedes aegypti [21]): 1%
mortality at 50 µM (Aedes aegypti [22]): 5%
mortality at 2000 µM (Aedes aegypti [23]): 11%
mortality (Anopheles gambiae [24]): 32%
mortality at 100000 µM (Aedes aegypti [25]): 17%
mortality at 2000 µM (Anopheles gambiae [26]): 36%
mortality at 10000 µM (Anopheles gambiae [27]): 50%
mortality (Aedes aegypti [28]): 1%
mortality (Aedes aegypti [29]): 12%
mortality at 2000 µM (Anopheles gambiae [30]): 17%
mortality at 100000 µM (Anopheles gambiae [31]): 67%
mortality at 500 µM (Anopheles gambiae [32]): 16%

CC1CCN(CCNC(=S)Nc2cccc(Cl)c2)CC1
IC50 (Acetylcholinesterase [1]): > 200 µM
IC50 (Acetylcholinesterase [2]): > 200 µM
IC50 [3]: > 200 µM
IC50 (Acetylcholinesterase [5]): > 200 µM

NS(=O)(=O)c1ccc(NC(=S)NCCN2CCCCC2)cc1
inhibition (Aedes aegypti [33]): 70%
inhibition [34]: Dose-dependent effect
IC50 (Acetylcholinesterase [1]): 7.8 µM
IC50 (Acetylcholinesterase [2]): 90 µM
Ratio IC50 [6]: 12
inhibition (Aedes aegypti [35]): Dose-dependent effect
IC50 [3]: 5.5 µM
IC50 (Acetylcholinesterase [5]): 33 µM
inhibition [36]: 70%

COc1ccc(NC(S)=NCCN2CCOCC2)cc1
IC50 (Acetylcholinesterase [1]): 11 µM
IC50 (Acetylcholinesterase [2]): > 200 µM
Ratio IC50 [6]: > 18
IC50 (Acetylcholinesterase [5]): > 200 µM

S=C(NCCN1CCOCC1)Nc1cccc(Cl)c1
IC50 (Acetylcholinesterase [1]): 68 µM
IC50 (Acetylcholinesterase [2]): > 200 µM
Ratio IC50 [6]: > 3
IC50 [3]: 53 µM
IC50 (Acetylcholinesterase [5]): > 200 µM

CN(C)CCN=C(S)Nc1cccc(Cl)c1
IC50 (Acetylcholinesterase [1]): 96 µM
IC50 (Acetylcholinesterase [2]): 140 µM
Ratio IC50 [6]: 1
IC50 [3]: 83 µM
IC50 (Acetylcholinesterase [5]): > 200 µM

FC(F)(F)c1ccc(NC(=S)NCCN2CCCCC2)cc1
IC50 (Acetylcholinesterase [1]): > 200 µM
IC50 (Acetylcholinesterase [2]): > 200 µM
IC50 [3]: > 200 µM
IC50 (Acetylcholinesterase [5]): > 200 µM

COc1ccc(NC(S)=NCCN2CCC(C)CC2)cc1Cl
inhibition (Aedes aegypti [33]): 90%
inhibition [34]: Dose-dependent effect
IC50 (Acetylcholinesterase [1]): 0.96 µM
IC50 (Acetylcholinesterase [2]): 12 µM
Ratio IC50 [6]: 13
inhibition (Aedes aegypti [35]): Dose-dependent effect
IC50 [3]: 0.63 µM
IC50 (Acetylcholinesterase [5]): 24 µM
inhibition [36]: 90%

COc1ccc(NC(=S)NCCN(C)C)cc1Cl
IC50 (Acetylcholinesterase [1]): 18 µM
IC50 (Acetylcholinesterase [2]): 46 µM
Ratio IC50 [6]: 3
IC50 [3]: 16 µM
IC50 (Acetylcholinesterase [5]): 17 µM

COc1ccccc1NC(=S)NCCN1CCCCC1
IC50 (Acetylcholinesterase [1]): 29 µM
IC50 (Acetylcholinesterase [2]): 32 µM
Ratio IC50 [6]: 1
IC50 [3]: 22 µM
IC50 (Acetylcholinesterase [5]): 66 µM

S=C(NCCN1CCCCC1)Nc1cccc(Cl)c1
IC50 (Acetylcholinesterase [1]): 140 µM
IC50 (Acetylcholinesterase [2]): 190 µM
Ratio IC50 [6]: 1
IC50 [3]: 120 µM
IC50 (Acetylcholinesterase [5]): 22 µM

COc1ccccc1N=C(S)NCCN1CCOCC1
IC50 (Acetylcholinesterase [1]): > 200 µM
IC50 (Acetylcholinesterase [2]): > 200 µM
IC50 [3]: > 200 µM
inhibition [4]: inactive
